The record followed here is ChEMBL document CHEMBL4411315, “Discovery of Novel Dual Histone Deacetylase and Mammalian Target of Rapamycin Target Inhibitors as a Promising Strategy for Cancer Therapy” (J Med Chem, 2019).

Active and inactive are the calls of the source. The calls are words filed in the database; no cut-off is given here.

The nature of series [1]: Toxicity against NOD/SCID mouse xenografted with human MM1S cells assessed as effect on body weight at 20 mg/kg, iv administered every 2 days for 5 days. It counts as organism-based. The conditions noted are these: in vivo. A digest of the protocol:
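Female NOD/SCID mice, 5-6 weeks old, received 10^7 MM1S cells in 100 μL serum-free RPMI 1640 s.c. into the right flank. At 100-200 mm3 tumours they were randomised, 6 mice per group. Tumours were measured by caliper every 2 days. At the end, tumours were excised and weighed. Survivors are reported per group.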
A general note: A xenograft is tissue or cells of one species grown in another, often human tumour cells in immunodeficient mice.

Series [2] deals with FKBP12A/mTOR (Homo sapiens) (UniProt P62942+P42345). The experiment in a line: Inhibition of human recombinant MTOR/FKBP12 expressed in mammalian expression system assessed as residual activity at 1 uM. In a few lines: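 Radiometric kinase panel (99 kinases) run at 1 μM inhibitor in duplicate with [γ-33P]ATP, kinase-specific buffer and substrate at room temperature. The reaction was started with Mg/ATP and stopped with 0.5% phosphoric acid, then spotted on P30 filtermat, washed and scintillation counted. Results are expressed as % remaining activity versus DMSO control.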
FKBP12A/mTOR (Homo sapiens), sequence (P62942 2-108 limits assumed, other chains not shown): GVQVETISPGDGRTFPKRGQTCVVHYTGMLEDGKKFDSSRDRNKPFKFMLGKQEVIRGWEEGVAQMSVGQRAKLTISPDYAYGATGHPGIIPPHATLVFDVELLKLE

Series [3] deals with MM1.S. The series can be described thus: Induction of apoptosis in human MM1S cells assessed as necrotic cells at 80 nM after 48 hrs by Annexin V-FITC/propidium iodide staining-based flow cytometric analysis (reference value: 0.32%). Type of series: functional. A general note: Flow cytometry measures light scatter and fluorescence of single cells or particles in a stream.
The test system of series [4] is MV4-11. The experiment in a line: Cell cycle arrest in human MV4-11 cells assessed as accumulation at G0/G1 phase at 10 nM after 24 hrs by propidium iodide/RNase staining-based FACS analysis (reference value: 44.79%). It counts as functional.
In another series the test system is Raji. The experiment in a line: Antiproliferative activity against human Raji cells after 72 hrs by MTT assay. It counts as functional, cell-based. A digest of the protocol:
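Log-phase cells were plated at 10000-15000 per well and exposed to serial concentrations after 24 h for 72 h. Read-out was MTT for 1-3 h, then 20% SDS overnight and absorbance at 570 nm. IC50 was calculated from growth versus untreated control, as mean ± SEM of at least three independent experiments.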

Series [5] relates to MM1.S. The series can be described thus: Induction of apoptosis in human MM1S cells assessed as early apoptotic cells at 10 nM after 48 hrs by Annexin V-FITC/propidium iodide staining-based flow cytometric analysis (reference value: 0.38%). Type of series: functional.
The subject of series [6] is MM1.S. The series can be described thus: Cell cycle arrest in human MM1S cells assessed as accumulation at G0/G1 phase at 1.25 nM after 24 hrs by propidium iodide/RNase staining-based FACS analysis (reference value: 49.22%). Type of series: functional.
For series [7], the system named is MV4-11. The series can be described thus: Induction of apoptosis in human MV4-11 cells assessed as early apoptotic cells at 10 nM after 48 hrs by Annexin V-FITC/propidium iodide staining-based flow cytometric analysis (reference value: 10.7%). It counts as functional.
For series [8], the target named is Histone deacetylase 1/2/3 (Homo sapiens) (UniProt Q13547+O15379+Q92769). The series can be described thus: Inhibition of HDAC1/2/3 in human MV4-11 cells assessed as increase in H3 acetylation after 6 hrs by Western blot analysis. It counts as cell-based. In a few lines: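 MV4-11 cells treated 6 h at 0.01, 0.1 or 1 μM. Whole-cell protein extracted in RIPA buffer and quantified by BCA. 30 μg protein run on SDS-PAGE and transferred to PVDF. Blocked 1 h in 5% milk, primary antibody overnight at 4 °C, HRP secondary 1 h, ECL detection. Acetyl-histone H3 and acetyl-α-tubulin probed, with GAPDH as loading control.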
On the technique in general: Immunoblotting shows a protein as a band on a membrane.

Series [9] deals with MM1.S. The series can be described thus: Induction of apoptosis in human MM1S cells assessed as viable cells at 40 nM after 48 hrs by Annexin V-FITC/propidium iodide staining-based flow cytometric analysis (reference value: 98.9%). It counts as functional. The note with it: read-out: Activity.
In the next series the target is Histone deacetylase 11 (Homo sapiens, UniProt Q96DB2). The series can be described thus: Inhibition of recombinant full length N-terminal GST-tagged human HDAC11 expressed in baculovirus expression system using Ac-peptide-AMC as substrate preincubated for 15 mins followed by substrate addition and measured after 1 hr by fluorescence assay.
Histone deacetylase 11, sequence (Q96DB2 whole entry): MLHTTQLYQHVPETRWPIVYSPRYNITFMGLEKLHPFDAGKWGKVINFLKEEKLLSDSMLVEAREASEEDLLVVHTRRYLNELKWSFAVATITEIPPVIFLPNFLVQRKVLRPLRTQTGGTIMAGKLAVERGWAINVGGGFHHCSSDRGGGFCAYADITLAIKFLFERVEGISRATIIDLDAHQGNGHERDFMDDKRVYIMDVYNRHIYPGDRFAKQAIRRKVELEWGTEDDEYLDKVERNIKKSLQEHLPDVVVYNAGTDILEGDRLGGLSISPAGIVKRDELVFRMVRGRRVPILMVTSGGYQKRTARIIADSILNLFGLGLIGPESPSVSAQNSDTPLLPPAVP
Series [10] relates to MV4-11. The series can be described thus: Induction of apoptosis in human MV4-11 cells assessed as necrotic cells at 80 nM after 48 hrs by Annexin V-FITC/propidium iodide staining-based flow cytometric analysis (reference value: 0.17%). It counts as functional.
The test system of series [11] is MV4-11. The series can be described thus: Induction of apoptosis in human MV4-11 cells assessed as necrotic cells at 40 nM after 48 hrs by Annexin V-FITC/propidium iodide staining-based flow cytometric analysis (reference value: 0.17%). It counts as functional.
The subject of series [12] is MM1.S. The series can be described thus: Induction of apoptosis in human MM1S cells assessed as early apoptotic cells at 160 nM after 48 hrs by Annexin V-FITC/propidium iodide staining-based flow cytometric analysis (reference value: 0.38%). It counts as functional.
In series [13] the target is T1, Serine/threonine-protein kinase mTOR (Homo sapiens, UniProt P42345). The experiment in a line: Inhibition of mTOR in human MV4-11 cells assessed as decrease in p70S6K phosphorylation at Thr 389 residues at 0.01 to 10 uM after 24 hrs by Western blot analysis. It counts as cell-based. In a few lines:
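Treatment of MV4-11 cells lasted 24 h at 0.01, 0.1, 1 and 10 μM. Lysis in RIPA buffer and BCA quantitation, then 30 μg protein by SDS-PAGE, PVDF transfer, 5% milk block, primary antibody overnight at 4 °C, HRP secondary 1 h and ECL detection. p-p70S6K (T389), p-4EBP1 (S65), p-Akt (S473) and p-ERK were probed.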

A further series deals with Histone deacetylase 9 (Homo sapiens, UniProt Q9UKV0). The series can be described thus: Inhibition of recombinant full length C-terminal His-tagged human HDAC9 expressed in baculovirus expression system using Ac-peptide-AMC as substrate preincubated for 15 mins followed by substrate addition and measured after 1 hr by fluorescence assay.
Histone deacetylase 9, sequence (Q9UKV0 whole entry): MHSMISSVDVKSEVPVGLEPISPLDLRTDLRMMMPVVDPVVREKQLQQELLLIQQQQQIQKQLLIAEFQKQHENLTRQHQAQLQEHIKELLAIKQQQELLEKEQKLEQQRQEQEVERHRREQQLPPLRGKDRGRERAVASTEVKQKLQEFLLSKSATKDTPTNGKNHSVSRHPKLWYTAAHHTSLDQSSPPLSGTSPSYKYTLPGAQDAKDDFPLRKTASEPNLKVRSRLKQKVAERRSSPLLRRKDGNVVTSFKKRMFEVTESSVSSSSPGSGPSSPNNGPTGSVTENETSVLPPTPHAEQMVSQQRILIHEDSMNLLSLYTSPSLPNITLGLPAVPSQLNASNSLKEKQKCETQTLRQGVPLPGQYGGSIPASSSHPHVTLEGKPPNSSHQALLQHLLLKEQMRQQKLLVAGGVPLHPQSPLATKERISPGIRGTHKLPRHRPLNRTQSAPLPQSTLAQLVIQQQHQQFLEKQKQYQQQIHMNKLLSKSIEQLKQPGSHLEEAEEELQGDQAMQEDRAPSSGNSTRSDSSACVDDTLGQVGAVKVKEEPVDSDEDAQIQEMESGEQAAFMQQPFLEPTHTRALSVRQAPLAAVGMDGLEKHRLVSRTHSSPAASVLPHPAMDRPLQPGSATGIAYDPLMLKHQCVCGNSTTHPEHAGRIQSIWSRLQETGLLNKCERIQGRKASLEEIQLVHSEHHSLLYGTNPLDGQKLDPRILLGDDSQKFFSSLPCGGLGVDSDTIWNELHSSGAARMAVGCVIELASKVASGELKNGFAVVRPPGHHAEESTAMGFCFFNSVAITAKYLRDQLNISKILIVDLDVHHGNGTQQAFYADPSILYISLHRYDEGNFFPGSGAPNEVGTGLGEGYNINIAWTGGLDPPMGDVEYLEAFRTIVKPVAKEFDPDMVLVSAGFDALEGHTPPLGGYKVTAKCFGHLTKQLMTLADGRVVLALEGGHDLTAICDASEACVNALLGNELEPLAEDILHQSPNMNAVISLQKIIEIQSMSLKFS
A short description of series [14]: Toxicity against NOD/SCID mouse xenografted with human MV4-11 cells assessed as effect on body weight at 10 mg/kg, iv administered every 2 days for 6 days. Type of series: organism-based. The note with it: in vivo. A digest of the protocol: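 MV4-11 cells (10^7 in 100 μL serum-free IMDM) were injected s.c. into the right flank of female NOD/SCID mice aged 5-6 weeks. Groups of 6 were randomised at 100-200 mm3. Dosing was i.v. every 2 days in physiological saline containing 2.5% DMSO and 10% cyclodextrin, pH 9. Tumours were measured by caliper every 2 days. Survivors were counted.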

Series [15] concerns the target T1, Serine/threonine-protein kinase mTOR. The series can be described thus: Inhibition of recombinant N-terminal FLAG-tagged human mTOR (1362 to end residues) using ULight-4E-BP1 (Thr37/46) peptide as substrate after 1 hr by fluorescence assay. In a few lines: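 mTOR enzyme, ATP, compound and ULight-4E-BP1 (Thr37/46) peptide in kinase buffer were incubated 1 h at room temperature. EDTA quench plus Eu-anti-phospho-4E-BP1 antibody was added and equilibrated 1 h. TR-FRET was read at excitation 320 or 340 nm and emission 665 nm. Curves were fitted, and values are means of at least two experiments.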

In series [16] the test system is MV4-11. The experiment in a line: Induction of apoptosis in human MV4-11 cells assessed as viable cells at 20 nM after 48 hrs by Annexin V-FITC/propidium iodide staining-based flow cytometric analysis (reference value: 84.1%). Type of series: functional. The conditions noted are these: MV4-11, 48 h, read-out: Activity.
Series [17] has as its system MV4-11. The experiment in a line: Cell cycle arrest in human MV4-11 cells assessed as accumulation at S phase at 2.5 nM after 24 hrs by propidium iodide/RNase staining-based FACS analysis (reference value: 36.42%). It counts as functional.
The subject of series [18] is MV4-11. The series can be described thus: Induction of apoptosis in human MV4-11 cells assessed as early apoptotic cells at 80 nM after 48 hrs by Annexin V-FITC/propidium iodide staining-based flow cytometric analysis (reference value: 10.7%). Type of series: functional.

Take `C[C@@H]1CN(C(=O)Nc2ccc(-c3nc(N4CCOCC4)c4cnn(CCCCCCC(=O)NO)c4n3)cc2)CCO1`: the Activity entry in series [1] is listed as “Non-Toxic”; in the series with MM1.S [3], 1.78%; in the series with MV4-11 [4], 65.4%; in the series on MM1.S [5], 3.09%; in the series on MM1.S [6] it was 53.85%; in the series with MV4-11 [7], 14.8%. The Activity with MV4-11 [10] was 1.86%; in the series on MV4-11 [11] it was 2.05%; in the series on MM1.S [12] it was 19.6%; in [14], “Non-Toxic”; in the series on MV4-11 [17], 33.77%; with MV4-11 [18] it was 37.6%. Further, the inhibition result in [2] and in [13] was “Active” each time. Further, the 50% inhibitory concentration (IC50) in the series with Raji is 1.9 nM; at Histone deacetylase 11 it was greater than 1000 nM; at Histone deacetylase 9, greater than 1000 nM; in series [15], 1.2 nM. Also, in series [8], the inhibition result was “Dose-dependent effect”. Moreover, the viability at 0.04 µM in the series on MM1.S [9] came to 70.1%. Besides, the viability at 0.02 µM in the series with MV4-11 [16] was found to be 20.6%.

As a reminder, the IC50 is the concentration at which inhibition is half-maximal.
